CAL PDZ FP-1 – blocks peptide binding to the human CAL PDZ domain. hit rate 0.92% among 300,000. Q9HD26. inhibition, % at 24.9 µM. purified CAL PDZ, TMR-peptide fluorescence polarization, 1 h;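 active = mean inhibition of at least 30% with at least half of replicates also reaching 30%; inconclusive = no clear call, values can overlap the other calls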
CDK5 inh – blocks human CDK5/p35 kinase activity; inhibition, % at 10 µM; hit rate 0.01% among 330,000; Q00535+Q15078; Recombinant CDK5/p35, ADP-Glo luminescence, 60 min; AID 488839;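 active = highest replicate inhibition of at least 50% and at least 75% of replicates reaching 50%; inconclusive = only one of the two criteria met; inactive = both criteria failed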
Target sequence (Q00535 whole entry, looked up): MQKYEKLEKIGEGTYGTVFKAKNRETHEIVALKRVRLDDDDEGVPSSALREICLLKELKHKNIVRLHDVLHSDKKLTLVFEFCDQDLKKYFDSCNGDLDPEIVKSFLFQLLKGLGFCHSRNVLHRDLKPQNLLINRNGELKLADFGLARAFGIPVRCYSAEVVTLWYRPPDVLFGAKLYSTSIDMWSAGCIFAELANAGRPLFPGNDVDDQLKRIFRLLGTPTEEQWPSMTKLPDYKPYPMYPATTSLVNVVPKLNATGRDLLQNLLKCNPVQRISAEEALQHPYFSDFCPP
Target sequence (Q15078 whole entry, looked up): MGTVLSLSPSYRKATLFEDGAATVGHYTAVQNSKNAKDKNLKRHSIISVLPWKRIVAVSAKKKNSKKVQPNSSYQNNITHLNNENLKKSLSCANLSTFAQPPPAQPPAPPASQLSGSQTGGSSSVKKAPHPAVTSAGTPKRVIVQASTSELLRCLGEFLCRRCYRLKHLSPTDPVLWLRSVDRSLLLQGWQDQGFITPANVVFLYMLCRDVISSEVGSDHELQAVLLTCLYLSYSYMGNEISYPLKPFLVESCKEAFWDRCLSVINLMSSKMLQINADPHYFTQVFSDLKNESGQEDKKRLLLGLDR
dFosB act – mouse delta FosB homodimer activation. activation, % at 25 µM. purified delta FosB, TAMRA-CDK5 oligo fluorescence polarization; percent of positive-control signal above neutral wells. P13346. hit rate 0.99% among 340,000. AID 493131;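 active = mean activation above about 17%, with every replicate also reaching it, limit read from the data, passing the limit was not always enough; inconclusive = only one of the two conditions met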
S100A4 inh HTS – inhibitors of human S100A4 binding to myosin IIA peptide; AID 652163; S100A4/TAMRA-MyoIIA peptide fluorescence polarization; P26447; hit rate 0.14% among 360,000; inhibition, % at 10.7 µM;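 active = mean inhibition of at least 70% across replicates, with every replicate also reaching that level; inconclusive = mean inhibition reaches 70% but some replicates fall short; inactive = mean inhibition below 70%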
Target sequence (P26447 whole entry, looked up): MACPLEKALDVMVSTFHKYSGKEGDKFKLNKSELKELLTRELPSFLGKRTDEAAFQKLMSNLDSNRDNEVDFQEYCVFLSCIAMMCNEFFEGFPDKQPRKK
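Material: human S100A4 monomer with TAMRA-labelled myosin IIA peptide; buffer or medium: HEPES pH 7.2 with CaCl2, KCl, NaCl, DTT, Triton; compound dosing: one concentration per compound; schedule: 5 min incubation before reading; benchmarks: neutral control DMSO, positive control TFP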
CAL PDZ FP-2 – inhibitors of human CAL PDZ peptide binding. inhibition, % at 20 µM. AID 504414. purified CAL PDZ, TMR-peptide fluorescence polarization, 1 h. Q9HD26. hit rate 0.02% among 330,000;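 active = highest replicate inhibition of at least 40%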
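System: tagged CAL PDZ domain. Schedule: 1 h room-temperature incubation prior to read. Signal: fluorescence polarization (mP). Measure: percent inhibition from loss of millipolarization.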
Statin myotox sup – suppressors of simvastatin-induced myotoxicity in C2C12 myotubes; AID 602340; rescue of ATP level, % at 7.49 µM; ATP luminescence, 48 h; scaled: DMSO 0, geranylgeraniol control 100; hit rate 0.78% among 330,000;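 active = mean ATP rescue above about 67%, or every replicate alone reaching that limit, limit read from the data, passing the limit was not always enough; inconclusive = no clear call, values can overlap the other calls; inactive = mean under the limit and some replicate under it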;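 also: myotubes were challenged with 10 µM simvastatin during compound exposure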
Large screens that a line does not name were inactive. Shown are actives, neighbours in structure and some others; about 2% of the full set was active somewhere.

Cc1ccccc1CNC(=O)c1ccc2ccccc2n1	CAL PDZ FP-1 76
COc1ccc(CNC(=O)C2CCCN(S(=O)(=O)c3cc(C)ccc3OC)C2)cc1 (stereo unspecified)	none (no result: CAL PDZ FP-1, S100A4 inh HTS)
CCn1cc([N+](=O)[O-])c(C(=O)N2N=C(c3cccc4ccccc34)CC2c2ccccc2O)n1 (stereo unspecified)	Statin myotox sup 80 (no result: S100A4 inh HTS)
CN(CC(=O)Nc1ccc(F)c(F)c1F)C(=O)C1=NN(c2ccccc2)C(=O)CC1	CAL PDZ FP-1 31
CC(=O)c1ccc(OCCNS(=O)(=O)c2ccc(-n3cnnn3)cc2)cc1	none
C[C@@H](CN1CCC[C@H]1CN1C(N)=NC[C@@H]1Cc1ccccc1)N1C[C@@H](Cc2ccccc2)N(CCc2ccc(Cl)c(Cl)c2)C1=N	none (no result: S100A4 inh HTS)
CCC(=O)Nc1ccc2c(c1)C(=O)N(C)[C@@H]1CC[C@H](CC(=O)NCCCN(C)C)O[C@@H]1CO2	none (no result: CAL PDZ FP-1, CDK5 inh, dFosB act, CAL PDZ FP-2)
CCCCNC(=S)N1CCN(C(c2ccccc2)c2ccccc2)CC1	CAL PDZ FP-1 45 (no result: Statin myotox sup)
COc1ccc(OCCSc2nnc(C(C)NC(=O)c3ccccc3F)n2C)cc1 (stereo unspecified)	CAL PDZ FP-1 106.5 (no result: Statin myotox sup)
O=C(NCCc1cccc(F)c1)C1CCC(=O)N(C2CCCCCC2)C1 (stereo unspecified)	none (no result: CAL PDZ FP-1)
CN(C(=O)c1ccc(NC(=O)Cc2ccc(NC(=O)C3CCN(C(=O)CCc4ccccc4)CC3)cc2)cc1)C1CC1	Statin myotox sup 160
C=CCn1c(COc2cccc(C)c2C)nnc1SCC(=O)N1CCN(c2ccccc2)CC1	none (no result: Statin myotox sup)
CC(=O)c1ccc(OCC(O)CNCc2ccc3c(c2)OCO3)cc1 (stereo unspecified)	CAL PDZ FP-1 42 (no result: Statin myotox sup)
COc1c2c(nc3occc13)C(CC=C(C)C)(OC)C(O)CC2 (stereo unspecified)	Statin myotox sup 77.8 (no result: CAL PDZ FP-2)
CN(C)CCNc1nc(S(=O)(=O)c2ccccc2)c(Cl)s1	CAL PDZ FP-1 83 (no result: Statin myotox sup)
CC(=O)C[C@@H](O)CC(=O)[C@@H]1OC(=O)CCCCCCCCc2ccccc21	Statin myotox sup 125
OCCNc1cc(-n2nc(-c3ccccc3)cc2-c2ccccc2)ncn1	Statin myotox sup 114 (no result: S100A4 inh HTS)
Cc1cc(=O)n2nc(N3CCC(C(=O)NCc4cccc(Br)c4)CC3)sc2n1	CAL PDZ FP-1 119
COc1ccc(Nc2nc(N3CCN(C)CC3)nc3ccccc23)c(OC)c1	CAL PDZ FP-1 53.2 (no result: Statin myotox sup)
Cc1onc(-c2ccccc2)c1C(=O)Nc1ccc(S(=O)(=O)N2CCCCC2)cc1	none
Cc1ccc(-c2cc(C(F)F)n3ncc(C(=O)N4CCc5ccccc54)c3n2)cc1	none (no result: S100A4 inh HTS, Statin myotox sup)
Cc1ccccc1SCC(=O)NCC(c1ccc(F)cc1)N1CCOCC1 (stereo unspecified)	CAL PDZ FP-1 53.4
Oc1cccc(Nc2nc(O)c(/C=C3\C=Nc4ccccc43)s2)c1	dFosB act 53
COc1ccc(S(=O)(=O)NCCC(=O)NCc2ccccc2)cc1	Statin myotox sup 126 (no result: S100A4 inh HTS)
COc1ccc(Cc2nc(C(=O)NCc3ccccc3OC)cs2)cc1	none (no result: CAL PDZ FP-1, S100A4 inh HTS)
C/C(=C\C(=O)c1ccc(Cl)s1)N(C)C	none (no result: Statin myotox sup)
CC(C)(C)S(=O)(=O)c1cnc(-c2ccc(Cl)cc2)nc1N	none (no result: Statin myotox sup)
Cc1nc(CN(C)C(=O)C2CCC(=O)N(CCc3cccc(F)c3)C2)cs1 (stereo unspecified)	CAL PDZ FP-1 57
O=C(O)Cc1nc(-c2cccnc2)sc1-c1ccc(Br)cc1	none
Cc1ccc(-c2nc3ccccc3c(=O)o2)cc1	CAL PDZ FP-1 48
CO[C@@H]1CN(C)C(=O)c2cc(NC(=O)Cc3ccccc3)ccc2OC[C@H](C)N(C)C[C@@H]1C	none (no result: CAL PDZ FP-1, CDK5 inh, dFosB act, CAL PDZ FP-2)
C=C1C(=O)C=C2CN(C(=O)c3ccccc3)[C@@](Cc3ccc(F)cc3)(C(=O)OC)[C@@H]12	none (no result: S100A4 inh HTS)
NC(=O)c1nsc(C(=O)N(c2ccccc2)C(C(=O)NC2CCCC2)c2ccncc2)c1N (stereo unspecified)	none
CCc1c(C)sc(NC(=O)c2ccco2)c1C(=O)N1CCCCC1	Statin myotox sup 116 (no result: S100A4 inh HTS)
CNC[C@H]1OCCCC[C@H](C)Oc2ccc(NS(=O)(=O)c3ccc(C)cc3)cc2C(=O)N([C@H](C)CO)C[C@H]1C	S100A4 inh HTS inconclusive (no result: CAL PDZ FP-1, CDK5 inh, dFosB act, CAL PDZ FP-2)
COc1ccc(C(=O)Nc2n[nH]c(-c3ccncc3)n2)cc1	Statin myotox sup 107 (no result: S100A4 inh HTS)
O=C(CN1C(=O)CCC1=O)Nc1ccc2c3c(cccc13)CC2	Statin myotox sup 92 (no result: S100A4 inh HTS)
Cn1c(=O)c2ncn(CC(=O)Nc3ccc4c5c(cccc35)CC4)c2n(C)c1=O	none (no result: S100A4 inh HTS)
C[C@@H]1CN([C@@H](C)CO)C(=O)c2cc(NC(=O)c3ccncc3)ccc2O[C@@H](C)CCCCO[C@H]1CN(C)Cc1ccc(C(F)(F)F)cc1	Statin myotox sup 116 (no result: CAL PDZ FP-1, CDK5 inh, dFosB act, CAL PDZ FP-2)
O=C(c1cnn2c(C(F)F)cc(-c3ccccc3)nc12)N1CCc2ccccc21	Statin myotox sup 118
OCC#CCSc1nnc(-c2ccncc2)o1	none (no result: S100A4 inh HTS, Statin myotox sup)
O=C(Nc1cccc2ccccc12)/C(=C/c1ccc([N+](=O)[O-])cc1)NC(=O)c1ccccc1	CAL PDZ FP-1 68 (no result: S100A4 inh HTS)
CC1CCCCC1NC(=O)CCNC(=O)N1CC(=O)Nc2ccccc21 (stereo unspecified)	Statin myotox sup 119
CC(C)(C)C1CCC(=NNc2nc3ccccc3[nH]2)CC1 (stereo unspecified)	none (no result: Statin myotox sup)
O=C(NCc1cccs1)C1CCCN1S(=O)(=O)c1ccccc1F (stereo unspecified)	CAL PDZ FP-1 86 (no result: S100A4 inh HTS, CAL PDZ FP-2)
Cc1cccc(C(=O)NNC(=O)c2ccc(NC(=O)C(C)(C)C)cc2)c1	none (no result: CAL PDZ FP-1)
O=C(Nc1ccc(F)cc1)Nc1ccc(S(=O)(=O)N2CCCC2)cc1	none
CC1c2cccn2CCN1S(=O)(=O)c1ccc(F)cc1 (stereo unspecified)	CAL PDZ FP-1 73.8
COc1ccc(CCNC(=O)CNC(=O)c2nn(-c3ccc(OC)c(OC)c3)c(=O)c3ccccc23)cc1OC	none
CCOC(=O)C(/C=N/c1cc(C)nn1-c1ccccc1)=C(\C)O	CAL PDZ FP-1 61 (no result: S100A4 inh HTS)
COc1ccc(S(=O)(=O)N2CCCN(CC(=O)Nc3ccccc3F)CC2)cc1	none (no result: CAL PDZ FP-1)
O=C(NC1CC1)c1ccc(NS(=O)(=O)c2ccc(F)cc2)cc1	none (no result: Statin myotox sup)
COc1cc(C2C3=C(Nc4nc(N)[nH]c(=O)c42)c2ccccc2C3=O)ccc1O (stereo unspecified)	dFosB act 43
CCOc1ccc(S(=O)(=O)N2CCCCC2)cc1NC(=O)C1CCCC1	none (no result: CAL PDZ FP-1, CDK5 inh, dFosB act, CAL PDZ FP-2)
COc1ccc(/C=C/C(=O)N2CCN(c3ccccc3)CC2)cc1S(=O)(=O)N1CCOCC1	CAL PDZ FP-1 52 (no result: Statin myotox sup)
O=C(N/N=C/C=C/c1ccccc1[N+](=O)[O-])c1ccncc1	none (no result: CAL PDZ FP-1, Statin myotox sup)
Cc1ccc(C)c(N2CCN(C(=O)Cc3cn(C)c4ccccc34)CC2)c1	none (no result: S100A4 inh HTS, CAL PDZ FP-2)
COc1cc(-c2nnc(SCC#CCO)o2)cc(OC)c1OC	Statin myotox sup 114

Compound activity: PubChem, Broad Institute
